ChEMBL document CHEMBL1649120, “Differential effects of inhibiting chitin and 1,3-{beta}-D-glucan synthesis in ras and calcineurin mutants of Aspergillus fumigatus” (2009)
Active and inactive are the calls of the source. The rule behind the calls is not given here. *1 amine or outer side, *2 acyl side, *3 side chain or, on linkers, in order; H or OH if unused. Where a SMILES comes first, the peptide text is derived from it. Bridges are numbered along the chain shown (N, C = ends). [ ]: non-standard residue; d: D form. The star is where a group is joined. pTerphenylCO(4''-OnC5H11) = CCCCCOc1ccc(-c2ccc(-c3ccc(C(=O)*)cc3)cc2)cc1; Orn(4R-OH,5R-OH) = O=C([C@H](C[C@@H](O)[C@@H](O)N[*:3])N[*:1])[*:2]; hTyr(3S-OH,4S-OH) = N[C@H](C(=O)O)[C@H](O)[C@@H](O)c1ccc(O)cc1; Pro(3S-OH,4S-Me) = C[C@H]1CN[C@H](C(=O)O)[C@H]1O; Hyp = O=C(O)[C@@H]1C[C@@H](O)CN1

Legend:
[1] = tested on: Aspergillus fumigatus; experiment: Antifungal activity against cnaA deficient Aspergillus fumigatus Af293 assessed as inhibition of hyphal growth at germling stage at 1 ug/ml by CLSI method; assay type: functional, organism-based
Summary of the method: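 Conidia were grown as for CLSI susceptibility testing in RPMI 1640 with or without echinocandin (1 μg/ml) for 48 h at 37°C. Hyphal morphology was then examined by bright-field microscopy.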

[2] = tested on: Aspergillus fumigatus; experiment: Antifungal activity against Aspergillus fumigatus H237 expressing rasA gene assessed as abnormal hyphal growth by CLSI method; assay type: functional; settings: read-out: MEC
Summary of the method: (§1)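 MEC by CLSI broth microdilution in RPMI 1640. Conidia were incubated with or without drug for 48 h at 37°C, in triplicate.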

[3] = tested on: Aspergillus fumigatus; experiment: Antifungal activity against Aspergillus fumigatus H237 assessed as abnormal hyphal growth by CLSI method; assay type: functional; settings: read-out: MEC; summary of the method: as §1
[4] = tested on: Aspergillus fumigatus; experiment: Antifungal activity against Aspergillus fumigatus Af293 expressing crzA gene assessed as abnormal hyphal growth by CLSI method; assay type: functional; settings: read-out: MEC; summary of the method: as §1
[5] = tested on: Aspergillus fumigatus; experiment: Antifungal activity against rasA deficient Aspergillus fumigatus H237 assessed as abnormal hyphal growth by CLSI method; assay type: functional; settings: read-out: MEC; summary of the method: as §1
[6] = tested on: Aspergillus fumigatus; experiment: Antifungal activity against Aspergillus fumigatus H237 expressing dominant-active rasA gene assessed as abnormal hyphal growth by CLSI method; assay type: functional; settings: read-out: MEC; summary of the method: as §1
[7] = tested on: Aspergillus fumigatus; experiment: Antifungal activity against Aspergillus fumigatus Af293 assessed as abnormal hyphal growth by CLSI method; assay type: functional; settings: read-out: MEC; summary of the method: as §1
[8] = tested on: Aspergillus fumigatus; experiment: Antifungal activity against crzA deficient Aspergillus fumigatus Af293 assessed as abnormal hyphal growth by CLSI method; assay type: functional; settings: read-out: MEC; summary of the method: as §1
[9] = tested on: Aspergillus fumigatus; experiment: Antifungal activity against Aspergillus fumigatus Af293 expressing cnaA gene assessed as abnormal hyphal growth by CLSI method; assay type: functional; settings: read-out: MEC; summary of the method: as §1
[10] = tested on: Aspergillus fumigatus; experiment: Antifungal activity against cnaA deficient Aspergillus fumigatus Af293 assessed as abnormal hyphal growth by CLSI method; assay type: functional; settings: read-out: MEC; summary of the method: as §1
[11] = tested on: Aspergillus fumigatus; experiment: Antifungal activity against Aspergillus fumigatus H237 expressing dominant-active rasA assessed as decrease in 1, 3-beta-D-glucan cell wall content at 1 ug/ml after 48 hrs by aniline blue assay; assay type: functional, organism-based
Summary of the method: (§2)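 10⁶ conidia/ml were grown in RPMI 1640 with or without drug for 48 h at 37°C, 250 rpm. Hyphae were washed in 0.1 M NaOH and lyophilized. 5 mg was taken into 1 M NaOH, sonicated and heated at 52°C for 30 min. Aniline blue mix (pH 9.5) was added for 30 min at 52°C. Fluorescence was read at ex 405/em 460 nm against a curdlan standard curve. Results are % change in RFU/mg versus untreated wild type, from five independent experiments.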

[12] = tested on: Aspergillus fumigatus; experiment: Antifungal activity against rasA deficient Aspergillus fumigatus H237 assessed as increase in chitin cell wall content at 1 ug/ml; assay type: functional, organism-based
Summary of the method: (§3)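 Cultures were grown at 10⁶ conidia/ml in RPMI 1640 with 1 μg/ml drug (single agent or combination) for 48 h at 37°C, 250 rpm. 5 mg of lyophilized mycelium was digested in saturated KOH at 130°C for 1 h, then ethanol-precipitated. Glucosamine was measured by nitrous acid deamination and MBTH/FeCl₃ colour, A650, against a 10 μg/ml glucosamine standard. Output is glucosamine equivalents (μg/ml), from biological triplicate.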

[13] = tested on: Aspergillus fumigatus; experiment: Antifungal activity against Aspergillus fumigatus Af293 assessed as increase in chitin cell wall content at 1 ug/ml after 48 hrs; assay type: functional, organism-based; summary of the method: as §3
[14] = tested on: Aspergillus fumigatus; experiment: Antifungal activity against Aspergillus fumigatus H237 assessed as increase in chitin cell wall content at 1 ug/ml after 48 hrs; assay type: functional, organism-based; summary of the method: as §3
[15] = tested on: Candida albicans; experiment: Antifungal activity against Candida albicans SC5314 assessed as increase in chitin cell wall content at 0.125 ug/ml; assay type: functional
[16] = tested on: Aspergillus fumigatus; experiment: Antifungal activity against rasA deficient Aspergillus fumigatus H237 assessed as decrease in 1, 3-beta-D-glucan cell wall content at 1 ug/ml by aniline blue assay; assay type: functional, organism-based; summary of the method: as §2
[17] = tested on: Aspergillus fumigatus; experiment: Antifungal activity against crzA deficient Aspergillus fumigatus Af293 assessed as increase in chitin cell wall content at 1 ug/ml; assay type: functional, organism-based; summary of the method: as §3
[18] = tested on: Aspergillus fumigatus; experiment: Antifungal activity against Aspergillus fumigatus Af293 assessed as increase in calcofluor white staining og conidia at 1 ug/ml after 16 hrs by fluorescence microscopy; assay type: functional, organism-based
Summary of the method: (§4)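 10³ conidia/ml were grown on coverslips in RPMI 1640 with or without 1 μg/ml drug for 16 h at 37°C. Coverslips were stained with calcofluor white for 5 min at room temperature, rinsed and mounted. Fluorescence microscopy used a UV exposure fixed at 25 ms, set on the untreated wild type.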

[19] = tested on: Aspergillus fumigatus; experiment: Antifungal activity against cnaA deficient Aspergillus fumigatus Af293 assessed as increase in calcofluor white staining og conidia at 1 ug/ml after 16 hrss by fluorescence microscopy; assay type: functional, organism-based; summary of the method: as §4
[20] = tested on: Aspergillus fumigatus; experiment: Antifungal activity against Aspergillus fumigatus H237 assessed as decrease in 1, 3-beta-D-glucan cell wall content at 1 ug/ml after 48 hrs by aniline blue assay; assay type: functional, organism-based; summary of the method: as §2
[21] = tested on: Aspergillus fumigatus; experiment: Antifungal activity against Aspergillus fumigatus H237 expressing dominant-active rasA assessed as increase in chitin cell wall content at 1 ug/ml; assay type: functional, organism-based; summary of the method: as §3
[22] = tested on: Aspergillus fumigatus; experiment: Antifungal activity against Aspergillus fumigatus Af293 assessed as decrease in 1, 3-beta-D-glucan cell wall content at 1 ug/ml after 48 hrs by aniline blue assay; assay type: functional, organism-based; summary of the method: as §2
[23] = tested on: Aspergillus fumigatus; experiment: Antifungal activity against cnaA deficient Aspergillus fumigatus Af293 assessed as increase in chitin cell wall content at 1 ug/ml; assay type: functional, organism-based; summary of the method: as §3
[24] = tested on: Aspergillus fumigatus; experiment: Antifungal activity against crzA deficient Aspergillus fumigatus Af293 assessed as decrease in 1, 3-beta-D-glucan cell wall content at 1 ug/ml by aniline blue assay; assay type: functional, organism-based; summary of the method: as §2
[25] = tested on: Aspergillus fumigatus; experiment: Antifungal activity against crzA deficient Aspergillus fumigatus Af293 assessed as increase in calcofluor white staining og conidia at 1 ug/ml after 16 hrss by fluorescence microscopy; assay type: functional, organism-based; summary of the method: as §4
[26] = tested on: Aspergillus fumigatus; experiment: Antifungal activity against cnaA deficient Aspergillus fumigatus Af293 assessed as decrease in 1, 3-beta-D-glucan cell wall content at 1 ug/ml by aniline blue assay; assay type: functional, organism-based; summary of the method: as §2

SMILES	Activity [1]	minimal effective concentration [2] [µg/mL]	minimal effective concentration [3] [µg/mL]	minimal effective concentration [4] [µg/mL]	minimal effective concentration [5] [µg/mL]	minimal effective concentration [6] [µg/mL]	minimal effective concentration [7] [µg/mL]	minimal effective concentration [8] [µg/mL]	minimal effective concentration [9] [µg/mL]	minimal effective concentration [10] [µg/mL]	other results
CCCCCOc1ccc(-c2ccc(-c3ccc(C(=O)N[C@H]4C[C@@H](O)[C@@H](O)NC(=O)[C@@H]5[C@@H](O)[C@@H](C)CN5C(=O)[C@H]([C@@H](C)O)NC(=O)[C@H]([C@H](O)[C@@H](O)c5ccc(O)cc5)NC(=O)[C@@H]5C[C@@H](O)CN5C(=O)[C@H]([C@@H](C)O)NC4=O)cc3)cc2)cc1 [ANIDULAFUNGIN] ({pTerphenylCO(4''-OnC5H11)}-[Orn(4R-OH,5R-OH)]T[Hyp][hTyr(3S-OH,4S-OH)]T[Pro(3S-OH,4S-Me)]; lactam 1-C)	Active	0.125	0.0625	0.125	2	0.0156	0.0625	0.0156	0.0625	0.0039	–
CC[C@H](C)C[C@H](C)CCCCCCCCC(=O)N[C@H]1C[C@@H](O)[C@@H](NCCN)NC(=O)[C@@H]2[C@@H](O)CCN2C(=O)[C@H]([C@H](O)CCN)NC(=O)[C@H]([C@H](O)[C@@H](O)c2ccc(O)cc2)NC(=O)[C@@H]2C[C@@H](O)CN2C(=O)[C@H]([C@@H](C)O)NC1=O [CASPOFUNGIN]	Active	1	1	1	8	0.25	1	0.5	1	0.25	Activity [11]: Active; Activity [12]: Active; Activity [13]: Active; Activity [14]: Active; fold change (FC) [15]: 2; Activity [16]: Active; Activity [17]: inactive; Activity [18]: inactive; Activity [19]: inactive; Activity [20]: Active; Activity [21]: Active; Activity [22]: Active; Activity [23]: inactive; Activity [24]: Active; Activity [25]: Active; Activity [26]: Active
